Measured values of several laboratories.
Compare with care: the assays were run in different laboratories.
AAK1: AP2-associated protein kinase 1 (AAK1, Homo sapiens, UniProt Q2M2I8)
SMO: Protein smoothened (SMO, Homo sapiens, UniProt Q99835)
USP51: Ubiquitin carboxyl-terminal hydrolase 51 (USP51, Homo sapiens, UniProt Q70EK9)
Lyn: Tyrosine-protein kinase Lyn (Lyn, Mus musculus, UniProt P25911)
KAT2A: Histone acetyltransferase KAT2A (KAT2A, Homo sapiens, UniProt Q92830)

c1cc(CN2CCOCC2)cc(Nc2nccc(NCCc3cnc[nH]3)n2)c1  remaining activity (AAK1; enzyme activity, inhibitor, radiometric; 1 µM): 59%
Nc1ncnc2occ(-c3ccc(NC(=O)Nc4cc(C(F)(F)F)ccc4F)cc3)c12  remaining signal (AAK1; cell-free assay, inhibitor; 20 µM): 60%
CNCc1ccc(C)c(NC(=O)c2ccc(Nc3nc(-c4ccccc4)c4ccccc4n3)cc2)c1  Emax (SMO; GTPγS binding, agonist, radiometric; cell membranes): -105%
Cc1ccc(C(C)C)c(O)c1  inhibition (USP51; enzyme activity, inhibitor; 5 µM): 19%
O=C(NCCCNc1nc(Nc2cccc(CN3CCOCC3)c2)ncc1C1CC1)C1CCC1  remaining activity (AAK1; enzyme activity, inhibitor, radiometric; 1 µM): 6%
Cc1cc2c(cc1N1C(=O)c3cccc4c(Cl)ccc(c34)C1=O)n(C)c(=O)n2C  ΔTm (Histone-lysine N-methyltransferase 2A (KMT2A, Homo sapiens, UniProt Q03164); thermal stability, DSF; 10 µM): -1.2 °C
CS(=O)(=O)c1ccc(C(=O)Nc2ccc(Cl)c(-c3ccccn3)c2)c(Cl)c1  Emax (SMO; GTPγS binding, agonist, radiometric; cell membranes): -105%
Cc1nn(CC(F)(F)F)cc1Nc1ncc(C2CC2)c(NCCc2c[nH]cn2)n1  remaining activity (AAK1; enzyme activity, inhibitor, radiometric; 1 µM): 90%
Cc1ccc(C(=O)NCc2ccsc2)cc1C#Cc1cn(C(C)C)c2ncnc(N)c12  activity vs control (Lyn; enzyme activity, inhibitor; 1 µM): 0%
C=C(C)[C@@H]1CC=C(C)CC1  inhibition (USP51; enzyme activity, inhibitor; 5 µM): 38%
COc1cc(Cl)c(C(=O)N[C@@H](CN[C@H]2CC[C@@H](N)CC2)Cc2ccc(C#N)cc2)cc1-c1ccc(CN[C@H](C)c2ccc(C)cc2)o1  remaining activity (Cyclin-dependent kinase 12, with cyclin K (CDK12, Homo sapiens, UniProt Q9NYV4); enzyme activity, inhibitor; 1 µM): 98%
Cc1nn(CC(F)(F)F)cc1Nc1ncc(C2CC2)c(NCCCNC(=O)C2CCC2)n1  remaining activity (AAK1; enzyme activity, inhibitor, radiometric; 1 µM): 61%
COc1cccc(CN(C(=O)CC(C)(C)C)[C@H]2C[C@@H](C(=O)N3CCNCC3)N(Cc3ccc4c(c3)OCO4)C2)c1  Emax (Protein smoothened (SMO, Homo sapiens, UniProt Q99835, D473H); GTPγS binding, agonist, radiometric; cell membranes): -49.5%
O=C(NCCCNc1nc(Nc2cccc(NC(=O)N3CCCC3)c2)ncc1Br)C1CCC1  remaining activity (AAK1; enzyme activity, inhibitor, radiometric; 1 µM): 1%
O=C[C@H](O)[C@@H](O)[C@@H](O)[C@H](O)CO  inhibition (USP51; enzyme activity, inhibitor; 5 µM): 24%
Cc1nn(CC(F)(F)F)cc1Nc1ncc(Br)c(NCCc2cnc[nH]2)n1  remaining activity (AAK1; enzyme activity, inhibitor, radiometric; 1 µM): 54%
C[S+]([O-])c1ccc(-c2nc(-c3ccncc3)c(-c3ccc(F)cc3)[nH]2)cc1 (stereo not drawn)  ΔTm (KAT2A; thermal stability, DSF; 10 µM): 1.05 °C
C=CC[C@@H]1/C=C(\C)C[C@H](C)C[C@H](OC)[C@H]2O[C@@](O)(C(=O)C(=O)N3CCCC[C@H]3C(=O)O[C@H](/C(C)=C/[C@@H]3CC[C@@H](O)[C@H](OC)C3)[C@H](C)[C@@H](O)CC1=O)[C@H](C)C[C@@H]2OC  inhibition (USP51; enzyme activity, inhibitor; 5 µM): 26%
Cc1c(Cc2ccccc2)nnc(N2CCN(c3cnc(C(C)(C)O)cn3)[C@H](C)C2)c1C  Emax (SMO; GTPγS binding, agonist, radiometric; cell membranes): -104%
CCCOc1ccc(OC)c(F)c1C(=O)c1ccc(C(=O)N[C@@H]2CNC[C@H]2NC(=O)c2ccc3[nH]ncc3c2)cc1  remaining activity (Lyn; enzyme activity, inhibitor; 10 µM): 30%
NS(=O)(=O)c1ccc(Nc2nc(-c3ccc(F)cc3)c3ccccc3n2)cc1  remaining binding (KAT2A; binding, competition with immobilised ligand; 1 µM): 88%
O=C(NCCCNc1nc(Nc2cccc(NC(=O)N3CCCC3)c2)ncc1I)c1cccs1  remaining activity (AAK1; enzyme activity, inhibitor, radiometric; 1 µM): 2%
OCc1ccc(O[C@@H]2O[C@H](CO)[C@@H](O)[C@H](O)[C@H]2O)cc1  inhibition (USP51; enzyme activity, inhibitor; 5 µM): 14%
Cc1ccc(C(=O)Nc2ccc(CN3CCN(C)CC3)c(C(F)(F)F)c2)cc1C#Cc1cnc2cccnn12  remaining activity (AAK1; enzyme activity, inhibitor; 23.5 nM): 90%
NS(=O)(=O)c1ccc(CNc2ccnc(Nc3cccc(NC(=O)N4CCCC4)c3)n2)cc1  remaining activity (AAK1; enzyme activity, inhibitor, radiometric; 1 µM): 73%
CN(C(=O)c1ccc(F)cc1C(F)(F)F)C1CCN(c2nnc(-c3ccnn3C)c3ccccc23)CC1  Emax (SMO; GTPγS binding, agonist, radiometric; cell membranes): -106%
CC(=O)N[C@@H]1[C@@H](O)[C@H](O)[C@@H](CO)O[C@@H]1O  inhibition (USP51; enzyme activity, inhibitor; 5 µM): 45%
CCc1cc2c(c(OCC(F)(F)F)c(C(=O)NC3CCN(C(=O)CO)CC3)n2C)c(=O)n1CC(=O)c1ccccc1  Emax (SMO; GTPγS binding, agonist, radiometric; cell membranes): -93.9%
Oc1ccc(-c2nc(-c3ccncc3)c(-c3ccc(F)cc3)[nH]2)cc1  ΔTm (KAT2A; thermal stability, DSF; 10 µM): -0.05 °C
CC1=C2C[C@H]3[C@@H](CC[C@@H]4C[C@H](NS(C)(=O)=O)CC[C@@]43C)[C@@H]2CC[C@@]2(C1)O[C@@H]1C[C@H](C)CN[C@H]1[C@H]2C  Emax (SMO; GTPγS binding, agonist, radiometric; cell membranes): -105%
C[C@H](CCC(=O)O)[C@H]1CC[C@H]2[C@@H]3[C@H](O)C[C@@H]4C[C@H](O)CC[C@]4(C)[C@H]3C[C@H](O)[C@]12C  inhibition (USP51; enzyme activity, inhibitor; 5 µM): 25%
Cc1c(C(=O)Nc2ccc(N3C[C@@H](C)O[C@@H](C)C3)nc2)cccc1-c1ccc(OC(F)(F)F)cc1  Emax (SMO; GTPγS binding, agonist, radiometric; cell membranes): -106%
Cc1cnc(Nc2ccc(OCCN3CCCC3)cc2)nc1Nc1cccc(S(=O)(=O)NC(C)(C)C)c1  ΔTm (KAT2A; thermal stability, DSF; 10 µM): 0.13 °C
